Experimental data from ChEMBL document CHEMBL3826876, “Toward the Development of Specific G-Quadruplex Binders: Synthesis, Biophysical, and Biological Studies of New Hydrazone Derivatives” (J Med Chem, 2016).
Active and inactive are the calls of the source. No cut-off for these calls is given here.

Legend:
[1] = Effect on synthetic c-KIT2 G-quadruplex DNA topology at 4 mol equiv by circular dichroism spectroscopic analysis
Outline: (§1)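 CD spectra at 20 °C, 230-360 nm, 3 scans averaged, baseline subtracted; 10 µM G4 or 15 µM duplex in potassium- or lithium-phosphate pH 7.0 buffers with 100 mM KCl (c-kit2, c-myc: 5 mM potassium phosphate, 20 mM KCl); ligand 4 molar equiv added to folded DNA from 6 mM DMSO stock.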

[2] = system: U2OS; test: Stabilization of nuclear G-quadruplex DNA in human U2OS cells at 0.2 to 1 uM after 24 hrs by DAPI staining based immunofluorescence assay; type: cell-based
Outline: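 U2OS seeded at 100000 cells/ml, treated 24 h after seeding for 24 h; fixed methanol:acetic acid 3:1, 0.1% Triton X-100, 2% milk block. Stained with in-house His-purified BG4, anti-FLAG, Alexa 488 anti-rabbit; nuclei DAPI. Per-cell signal as corrected total cell fluorescence; Student's t test.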

[3] = Effect on synthetic telomere 23 G-quadruplex DNA topology at 4 mol equiv by circular dichroism spectroscopic analysis; outline: as §1
[4] = Binding affinity to synthetic telomere 26 G-quadruplex DNA assessed as change in melting temperature at 4 mol equiv in presence of 100 mM KCl buffer by circular dichroism spectroscopic analysis
Outline: (§2)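 CD melting, 20-100 °C at 1 °C/min, signal at 264 (parallel), 290 (antiparallel) or 280 nm (duplex). G4 DNA 10 µM or duplex 15 µM, folded by heating at 90 °C 5 min and slow cooling, in 10 mM potassium phosphate (c-kit1, Tel23, Tel26) or lithium phosphate (Tel23-p, ds12) pH 7.0 with 100 mM KCl. Ligand 4 equiv; Tm by curve fit, ΔTm vs DNA alone; duplicate average.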

[5] = Binding affinity to human 5'-FAM/3'-TAMRA labeled telomere 21 parallel G-quadruplex DNA (unknown origin) assessed as change in melting temperature at 4:1 ligand:DNA ratio in presence of 100 mM KCl buffer by FRET assay
Outline: (§3)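 FRET melting of FAM/TAMRA-labelled G4 oligos (400 nM, annealed 85 °C 10 min) with ligand at 4 equiv, same buffers as CD (20 mM KCl for c-kit2 and c-myc; 100 mM KCl for telomeric parallel form, annealed at high concentration). Excitation 450-495 nm, emission 515-545 nm, read every 0.5 °C over 30-100 °C; ΔTm by curve fit; duplicate runs averaged.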

[6] = system: U2OS; test: Cytotoxicity against human U2OS cells assessed as cell death after 24 hrs by microscopic analysis; type: cell-based
[7] = Binding affinity to synthetic telomere 23 G-quadruplex DNA assessed as change in melting temperature at 4 mol equiv in presence of 100 mM KCl buffer by circular dichroism spectroscopic analysis; outline: as §2
[8] = Effect on preformed synthetic c-MYC parallel G-quadruplex DNA topology in tris buffer after 10 mins by circular dichroism titration method
[9] = Induction of parallel G-quadruplex formation in synthetic unfolded c-KIT2 DNA assessed as increase in molar ellipticity after 10 mins in absence of metal cation by circular dichroism titration method
Outline: (§4)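 CD titration without metal ions: unfolded oligonucleotide 12-15 µM in 50 mM Tris; ligand added in 0.5 equiv steps, spectrum recorded 10 min after each addition at 20 °C, 230-360 nm, 3 scans averaged.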

[10] = Binding affinity to synthetic c-KIT2 G-quadruplex DNA assessed as increase in thermal stability in presence of 20 mM KCl buffer by circular dichroism spectroscopic analysis
Outline: (§5)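 CD melting in 5 mM potassium phosphate, 20 mM KCl, 10 µM folded G4, heated 20-100 °C at 1 °C/min; ligand:DNA ratios 1:1, 2:1 and 4:1 compared; Tm from curve fit.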

[11] = Binding affinity to 5'-FAM/3'-TAMRA labeled c-KIT2 G-quadruplex DNA (unknown origin) assessed as change in melting temperature at 4:1 ligand:DNA ratio in presence of 20 mM KCl buffer by FRET assay; outline: as §3
[12] = Effect on synthetic c-MYC G-quadruplex DNA topology at 4 mol equiv by circular dichroism spectroscopic analysis; outline: as §1
[13] = Effect on synthetic telomere 23 parallel G-quadruplex DNA topology at 4 mol equiv by circular dichroism spectroscopic analysis; outline: as §1
[14] = Binding affinity to synthetic c-MYC G-quadruplex DNA assessed as increase in thermal stability at 1:1 to 2:1 ligand:DNA ratio in presence of 20 mM KCl buffer by circular dichroism spectroscopic analysis; outline: as §5
[15] = Binding affinity to 5' and 3'-terminal G-tetrads of synthetic c-KIT2 G12T/G21T double mutant parallel G-quadruplex DNA in presence of 20 mM KCl solution by NMR spectroscopic analysis
Outline: (§6)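 1H NMR titration at 25 °C, 700 MHz, water-suppressed 1D spectra; DNA 0.2-0.5 mM strand in H2O/D2O 9:1. Myc22 in 25 mM KH2PO4, 70 mM KCl, 0.2 mM EDTA, pH 7.0; c-kit2 T12/T21 in 5 mM KH2PO4, 20 mM KCl, 0.2 mM EDTA, pH 6.8. Ligand in DMSO-d6 added stepwise into the tube; imino proton shifts followed.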

[16] = Binding affinity to synthetic self-complementary DNA 12-mer duplex assessed as change in melting temperature at 4 mol equiv in presence of 100 mM KCl buffer by circular dichroism spectroscopic analysis; outline: as §2
[17] = Binding affinity to 5' and 3'-terminal G-tetrads of synthetic MYC22 G14T/G23T double mutant G-quadruplex DNA in presence of 70 mM KCl solution by NMR spectroscopic analysis; outline: as §6
[18] = Binding affinity to 5'-FAM/3'-TAMRA labeled c-MYC G-quadruplex DNA (unknown origin) assessed as change in melting temperature at 4:1 ligand:DNA ratio in presence of 20 mM KCl buffer by FRET assay; outline: as §3
[19] = Binding affinity to synthetic telomere 23 parallel G-quadruplex DNA assessed as change in melting temperature at 4 mol equiv in presence of 100 mM KCl buffer by circular dichroism spectroscopic analysis; outline: as §2
[20] = Induction of parallel G-quadruplex formation in synthetic unfolded c-KIT1 DNA assessed as increase in molar ellipticity after 10 mins by in absence of metal cation circular dichroism titration method; outline: as §4
[21] = Binding affinity to synthetic c-KIT2 G-quadruplex DNA assessed as change in melting temperature at 4 mol equiv in presence of 20 mM KCl buffer by circular dichroism spectroscopic analysis
Outline: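 CD melting as for other targets (20-100 °C, 1 °C/min, 10 µM folded G4, ligand 4 equiv), but in 5 mM potassium phosphate with 20 mM KCl; c-kit2 read at 264 nm as parallel G4. ΔTm from fitted Tm, duplicate average.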

[22] = Binding affinity to synthetic c-KIT1 G-quadruplex DNA assessed as change in melting temperature at 4 mol equiv in presence of 100 mM KCl buffer by circular dichroism spectroscopic analysis; outline: as §2
[23] = Effect on synthetic c-KIT1 G-quadruplex DNA topology at 4 mol equiv by circular dichroism spectroscopic analysis; outline: as §1

Activity [1]: inactive
Activity [3]: inactive
ΔTm [4]: -3 °C
ΔTm [5]: 7 °C
ΔTm [7]: -2.4 °C
Activity [8]: inactive
Activity [9]: inactive
Activity [10]: Dose-dependent effect
ΔTm [11]: 15 °C
Activity [12]: inactive
Activity [13]: inactive
Activity [14]: Active
Activity [15]: Active
ΔTm [16]: -0.8 °C
Activity [17]: Active
ΔTm [18]: > 20 °C
ΔTm [19]: 9.1 °C
Activity [20]: inactive
ΔTm [21]: 9.5 °C
ΔTm [22]: 2.7 °C
Activity [23]: inactive
Structure (SMILES): Br.O=Cc1c(-c2ccccc2)nc2n1ccc1nc(-c3ccccc3)c(/C=N/NC3=NCCN3)n12
Activity [2]: Active
Activity [6]: Non-toxic
